inhibition, Activity and IC50 data for 74 molecules are collected here from ChEMBL document CHEMBL1144492, “Novel T-type calcium channel blockers: dioxoquinazoline carboxamide derivatives” (Bioorg Med Chem, 2007).

Calls of active or inactive are those of the source. The calls are words filed in the database; no cut-off is given here.

T1 sequence (O43497 whole entry): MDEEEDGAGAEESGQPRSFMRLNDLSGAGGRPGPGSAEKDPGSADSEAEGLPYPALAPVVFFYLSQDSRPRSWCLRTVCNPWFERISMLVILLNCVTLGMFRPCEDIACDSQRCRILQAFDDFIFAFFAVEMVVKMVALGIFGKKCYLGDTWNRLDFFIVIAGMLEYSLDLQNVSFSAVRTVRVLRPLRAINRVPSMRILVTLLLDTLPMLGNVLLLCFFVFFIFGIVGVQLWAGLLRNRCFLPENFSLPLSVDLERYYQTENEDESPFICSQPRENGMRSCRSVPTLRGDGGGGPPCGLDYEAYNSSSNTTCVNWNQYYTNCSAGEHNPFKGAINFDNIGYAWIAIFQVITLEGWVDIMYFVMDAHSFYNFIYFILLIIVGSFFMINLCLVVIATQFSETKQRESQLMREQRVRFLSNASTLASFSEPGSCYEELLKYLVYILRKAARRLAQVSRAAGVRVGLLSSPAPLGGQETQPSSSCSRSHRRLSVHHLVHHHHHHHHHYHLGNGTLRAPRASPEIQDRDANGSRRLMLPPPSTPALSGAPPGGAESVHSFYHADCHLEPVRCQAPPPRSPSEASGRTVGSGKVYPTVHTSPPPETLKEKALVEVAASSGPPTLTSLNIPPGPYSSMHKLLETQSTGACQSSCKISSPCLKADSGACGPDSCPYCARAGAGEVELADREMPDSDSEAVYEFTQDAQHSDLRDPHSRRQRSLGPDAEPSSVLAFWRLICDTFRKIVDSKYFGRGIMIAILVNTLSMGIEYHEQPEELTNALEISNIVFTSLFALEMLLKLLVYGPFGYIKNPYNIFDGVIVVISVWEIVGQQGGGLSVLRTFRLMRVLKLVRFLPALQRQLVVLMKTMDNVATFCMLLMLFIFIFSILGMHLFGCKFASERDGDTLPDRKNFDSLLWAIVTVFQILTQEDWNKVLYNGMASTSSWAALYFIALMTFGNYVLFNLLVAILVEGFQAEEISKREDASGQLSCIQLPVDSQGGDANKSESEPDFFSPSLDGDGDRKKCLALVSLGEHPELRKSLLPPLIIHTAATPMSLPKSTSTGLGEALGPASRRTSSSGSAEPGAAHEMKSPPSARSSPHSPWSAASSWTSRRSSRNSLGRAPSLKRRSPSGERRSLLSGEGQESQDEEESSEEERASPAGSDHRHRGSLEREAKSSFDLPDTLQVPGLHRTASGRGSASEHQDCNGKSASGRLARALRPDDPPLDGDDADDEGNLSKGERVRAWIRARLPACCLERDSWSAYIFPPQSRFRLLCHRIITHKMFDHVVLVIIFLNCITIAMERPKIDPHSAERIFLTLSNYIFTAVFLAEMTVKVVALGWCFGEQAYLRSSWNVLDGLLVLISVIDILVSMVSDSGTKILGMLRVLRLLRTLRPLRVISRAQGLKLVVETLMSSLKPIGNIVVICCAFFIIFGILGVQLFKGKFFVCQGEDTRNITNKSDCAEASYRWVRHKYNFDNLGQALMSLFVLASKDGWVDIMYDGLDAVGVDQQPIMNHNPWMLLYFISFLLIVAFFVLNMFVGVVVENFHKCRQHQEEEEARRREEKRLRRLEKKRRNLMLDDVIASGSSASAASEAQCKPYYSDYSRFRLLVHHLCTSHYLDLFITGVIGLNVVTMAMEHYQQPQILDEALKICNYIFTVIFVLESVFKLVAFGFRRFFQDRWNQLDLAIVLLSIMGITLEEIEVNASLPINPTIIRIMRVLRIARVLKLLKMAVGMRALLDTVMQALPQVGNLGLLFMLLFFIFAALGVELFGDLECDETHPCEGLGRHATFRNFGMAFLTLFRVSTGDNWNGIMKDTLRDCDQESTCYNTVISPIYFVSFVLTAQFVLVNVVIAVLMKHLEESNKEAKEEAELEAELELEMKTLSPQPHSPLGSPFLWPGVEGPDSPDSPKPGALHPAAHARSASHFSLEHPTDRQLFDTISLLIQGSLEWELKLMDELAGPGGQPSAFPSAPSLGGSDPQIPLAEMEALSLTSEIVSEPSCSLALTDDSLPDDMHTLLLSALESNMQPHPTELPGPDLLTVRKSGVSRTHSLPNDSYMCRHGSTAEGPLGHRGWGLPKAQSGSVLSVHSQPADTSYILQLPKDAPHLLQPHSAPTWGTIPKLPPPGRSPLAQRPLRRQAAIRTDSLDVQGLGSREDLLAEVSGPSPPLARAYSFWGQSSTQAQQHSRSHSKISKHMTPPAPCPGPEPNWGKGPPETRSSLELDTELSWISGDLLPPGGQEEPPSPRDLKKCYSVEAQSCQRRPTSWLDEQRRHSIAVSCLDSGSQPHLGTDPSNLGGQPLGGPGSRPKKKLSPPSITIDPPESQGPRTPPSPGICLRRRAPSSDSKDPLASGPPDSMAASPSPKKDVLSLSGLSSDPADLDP

In one experiment the target is T1, Voltage-dependent T-type calcium channel subunit alpha-1G (Homo sapiens, UniProt O43497). Description: Inhibition of T-type calcium channel Cav3.1 with alpha-1G subunit expressed in HEK293 cells at 100 uM by FDSS6000 assay. The class given is cell-based. The following applies: 10 uM, in the assay text read “at 10 uM” for “at 100 uM”. A digest of the protocol:
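HEK293 cells stably expressing α1G plus Kir2.1, grown in DMEM/10% FBS with geneticin and puromycin, plated at 4 × 10^4 cells/well and used next day. Loaded 60 min at room temperature with 5 µM fluo3/AM in Hepes-buffered saline, pH 7.4. Channels opened by depolarization with 70 mM KCl in buffer containing 10 mM CaCl2. Rise in intracellular Ca2+ read by fluorescence on FDSS6000.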
Regarding `O=C(NCCCN1CCOCC1)c1ccc2c(=O)n(Cc3ccc(Cl)cc3)c(=O)[nH]c2c1`, the inhibition (as a rule, the change of the read-out against control, counted positive when it falls) came out at 9.7%.

As for `O=C(NCCCN1CCCC1)c1ccc2c(=O)n(Cc3ccccc3Cl)c(=O)[nH]c2c1`, the inhibition is 6.2%.

The same experiment, now with this note: 100 uM.
For the molecule `CN1CCN(CCCNC(=O)c2ccc3c(=O)n(-c4ccccc4F)c(=O)[nH]c3c2)CC1`, the inhibition came out at 2.4%.

Consider `O=C(NCCCN1CCOCC1)c1ccc2c(=O)n(-c3cccc(F)c3)c(=O)[nH]c2c1`, for which the inhibition came to 15.1%.

For the molecule `O=C(NCCN1CCCC1)c1ccc2c(=O)n(-c3cccc(F)c3)c(=O)[nH]c2c1`, the inhibition came to 4.3%.

Turning to `CCCn1c(=O)[nH]c2cc(C(=O)NCCN3CCOCC3)ccc2c1=O`, the result was inactive.

`O=C(NCCCN1CCCC1)c1ccc2c(=O)n(-c3cccc(F)c3)c(=O)[nH]c2c1`: the result was inactive.

Turning to `COc1cccc(Cn2c(=O)[nH]c3cc(C(=O)NCCCN4CCCCC4C)ccc3c2=O)c1` (centres undefined), the inhibition turned out to be 36.9%.

For `CC1CCCCN1CCCNC(=O)c1ccc2c(=O)n(Cc3ccc(F)cc3)c(=O)[nH]c2c1` (centres undefined), the inhibition was determined as 56.6%.

On to `Cn1c(=O)[nH]c2cc(C(=O)NCCN3CCCC3)ccc2c1=O`, for which the outcome was inactive.

For the molecule `O=C(NCCN1CCCCC1)c1ccc2c(=O)n(Cc3ccc(F)cc3)c(=O)[nH]c2c1`, the inhibition was found to be 65%.

For the molecule `O=C(NCCN1CCCC1)c1ccc2c(=O)n(-c3ccccc3F)c(=O)[nH]c2c1`, the inhibition amounted to 6.5%.

Regarding `O=C(NCCN1CCCCC1)c1ccc2c(=O)n(Cc3cccc(F)c3)c(=O)[nH]c2c1`, the inhibition was determined as 64.6%.

Regarding `CN1CCN(CCCNC(=O)c2ccc3c(=O)n(Cc4ccccc4F)c(=O)[nH]c3c2)CC1`, the inhibition came to 7.3%.

With `COc1cccc(-n2c(=O)[nH]c3cc(C(=O)NCCN4CCCC4)ccc3c2=O)c1`, the inhibition turned out to be 13.1%.

With `CCC1CCCCN1CCCNC(=O)c1ccc2c(=O)n(Cc3ccc(F)cc3)c(=O)[nH]c2c1` (centres undefined), the inhibition came to 68.3%.

With `CC1CCCCN1CCCNC(=O)c1ccc2c(=O)n(Cc3cccc(F)c3)c(=O)[nH]c2c1` (centres undefined), the inhibition amounted to 47.8%.

Consider `COc1ccc(Cn2c(=O)[nH]c3cc(C(=O)NCCN4CCOCC4)ccc3c2=O)cc1`, for which the outcome was inactive.

On to `COc1ccc(-n2c(=O)[nH]c3cc(C(=O)NCCN4CCCC4)ccc3c2=O)cc1`, for which the inhibition came to 10.5%.

For the molecule `CC1CCCCN1CCCNC(=O)c1ccc2c(=O)n(C)c(=O)[nH]c2c1` (centres undefined), the inhibition was 8.5%.

Take `O=C(NCCN1CCCC1)c1ccc2c(=O)n(Cc3ccc(F)cc3)c(=O)[nH]c2c1`: the inhibition was determined as 47.2%.

Turning to `COc1cccc(-n2c(=O)[nH]c3cc(C(=O)NCCCN4CCCC4)ccc3c2=O)c1`, the outcome was inactive.

For the molecule `O=C(NCCN1CCOCC1)c1ccc2c(=O)n(-c3ccc(F)cc3)c(=O)[nH]c2c1`, the result was inactive.

For the molecule `CCCn1c(=O)[nH]c2cc(C(=O)NCCCN3CCOCC3)ccc2c1=O`, the inhibition turned out to be 9.2%.

With `CC1CCCCN1CCCNC(=O)c1ccc2c(=O)n(Cc3ccccc3F)c(=O)[nH]c2c1` (centres undefined), the inhibition was 13.9%.

As to `O=C(NCCCN1CCOCC1)c1ccc2c(=O)n(Cc3ccc(F)cc3)c(=O)[nH]c2c1`, the result was inactive.

Turning to `O=C(NCCCN1CCOCC1)c1ccc2c(=O)n(C3CCCCC3)c(=O)[nH]c2c1`, the inhibition stood at 36.3%.

For `COc1ccccc1Cn1c(=O)[nH]c2cc(C(=O)NCCCN3CCCCC3C)ccc2c1=O` (centres undefined), the inhibition was found to be 12.7%.

For the molecule `O=C(NCCCN1CCCC1)c1ccc2c(=O)n(Cc3cccc(F)c3)c(=O)[nH]c2c1`, the inhibition amounted to 9.8%.

With `CN1CCN(CCCNC(=O)c2ccc3c(=O)n(Cc4ccc(F)cc4)c(=O)[nH]c3c2)CC1`, the inhibition was determined as 25.5%.

`CN1CCN(CCCNC(=O)c2ccc3c(=O)n(C)c(=O)[nH]c3c2)CC1`: the inhibition stood at 3.4%.

For the molecule `CC1CCCCN1CCCNC(=O)c1ccc2c(=O)n(-c3cccc(F)c3)c(=O)[nH]c2c1` (centres undefined), the outcome was inactive.

Turning to `O=C(NCCN1CCOCC1)c1ccc2c(=O)n(-c3cccc(F)c3)c(=O)[nH]c2c1`, the inhibition worked out at 3.8%.

For the molecule `COc1cccc(Cn2c(=O)[nH]c3cc(C(=O)NCCCN4CCCC4)ccc3c2=O)c1`, the inhibition worked out at 13.2%.

Regarding `COc1cccc(Cn2c(=O)[nH]c3cc(C(=O)NCCN4CCCCC4)ccc3c2=O)c1`, the inhibition worked out at 62.9%.

On to `CC1CCCCN1CCCNC(=O)c1ccc2c(=O)n(C3CCCCC3)c(=O)[nH]c2c1` (centres undefined), for which the inhibition is 48.3%.

On to `O=C(NCCN1CCCC1)c1ccc2c(=O)n(C3CCCCC3)c(=O)[nH]c2c1`, for which the inhibition worked out at 57.7%.

As for `COc1ccc(Cn2c(=O)[nH]c3cc(C(=O)NCCCN4CCOCC4)ccc3c2=O)cc1`, the inhibition came out at 36%.

Consider `CCCn1c(=O)[nH]c2cc(C(=O)NCCN3CCCC3)ccc2c1=O`, for which the inhibition stood at 6.7%.

Regarding `CCCn1c(=O)[nH]c2cc(C(=O)NCCCN3CCN(C)CC3)ccc2c1=O`, the outcome was inactive.

Regarding `COc1ccc(Cn2c(=O)[nH]c3cc(C(=O)NCCN4CCCC4)ccc3c2=O)cc1`, the inhibition came out at 39.4%.

Take `COc1ccc(-n2c(=O)[nH]c3cc(C(=O)NCCCN4CCN(C)CC4)ccc3c2=O)cc1`: the result was inactive.

For `O=C(NCCN1CCCCC1)c1ccc2c(=O)n(C3CCCCC3)c(=O)[nH]c2c1`, the inhibition is 52.2%.

As for `O=C(NCCN1CCCCC1)c1ccc2c(=O)n(-c3cccc(F)c3)c(=O)[nH]c2c1`, the inhibition came out at 3.4%.

For the molecule `O=C(NCCN1CCCC1)c1ccc2c(=O)n(Cc3ccccc3F)c(=O)[nH]c2c1`, the inhibition turned out to be 24.9%.

Turning to `Cn1c(=O)[nH]c2cc(C(=O)NCCN3CCCCC3)ccc2c1=O`, the inhibition amounted to 17.6%.

Consider `O=C(NCCN1CCCCC1)c1ccc2c(=O)n(-c3ccc(F)cc3)c(=O)[nH]c2c1`, for which the inhibition turned out to be 12.5%.

With `CN1CCN(CCCNC(=O)c2ccc3c(=O)n(Cc4cccc(F)c4)c(=O)[nH]c3c2)CC1`, the inhibition turned out to be 8.3%.

As to `COc1ccc(Cn2c(=O)[nH]c3cc(C(=O)NCCCN4CCCCC4C)ccc3c2=O)cc1` (centres undefined), the inhibition is 42.3%.

`COc1ccccc1-n1c(=O)[nH]c2cc(C(=O)NCCCN3CCCC3)ccc2c1=O`: the inhibition worked out at 1.5%.

Turning to `COc1ccc(Cn2c(=O)[nH]c3cc(C(=O)NCCCN4CCCC4)ccc3c2=O)cc1`, the inhibition amounted to 26.8%.

For `O=C(NCCN1CCCCC1)c1ccc2c(=O)n(-c3ccccc3F)c(=O)[nH]c2c1`, the inhibition was determined as 7.2%.

Regarding `COc1cccc(Cn2c(=O)[nH]c3cc(C(=O)NCCN4CCCC4)ccc3c2=O)c1`, the inhibition is 27.8%.

As for `COc1ccc(-n2c(=O)[nH]c3cc(C(=O)NCCCN4CCCCC4C)ccc3c2=O)cc1` (centres undefined), the inhibition was 1.5%.

As to `COc1cccc(Cn2c(=O)[nH]c3cc(C(=O)NCCCN4CCOCC4)ccc3c2=O)c1`, the inhibition turned out to be 28.9%.

Take `CCCn1c(=O)[nH]c2cc(C(=O)NCCN3CCCCC3)ccc2c1=O`: the inhibition is 18%.

Consider `COc1ccc(-n2c(=O)[nH]c3cc(C(=O)NCCCN4CCCC4)ccc3c2=O)cc1`, for which the outcome was inactive.

In the case of `CCCn1c(=O)[nH]c2cc(C(=O)NCCCN3CCCCC3C)ccc2c1=O` (centres undefined), the inhibition was determined as 12.5%.

As for `O=C(NCCCN1CCCC1)c1ccc2c(=O)n(Cc3ccc(F)cc3)c(=O)[nH]c2c1`, the inhibition stood at 34.2%.

Regarding `O=C(NCCCN1CCOCC1)c1ccc2c(=O)n(-c3ccccc3F)c(=O)[nH]c2c1`, the inhibition was 2.8%.

For the molecule `O=C(NCCCN1CCOCC1)c1ccc2c(=O)n(-c3ccc(F)cc3)c(=O)[nH]c2c1`, the inhibition stood at 9.2%.

With `COc1cccc(Cn2c(=O)[nH]c3cc(C(=O)NCCCN4CCN(C)CC4)ccc3c2=O)c1`, the inhibition amounted to 20.1%.

`COc1cccc(-n2c(=O)[nH]c3cc(C(=O)NCCCN4CCCCC4C)ccc3c2=O)c1` (centres undefined): the inhibition stood at 12.3%.

As for `COc1cccc(-n2c(=O)[nH]c3cc(C(=O)NCCN4CCCCC4)ccc3c2=O)c1`, the result was inactive.

A further experiment deals with T1, Voltage-dependent T-type calcium channel subunit alpha-1G. Description: Inhibition of T-type calcium channel Cav3.1 with alpha-1G subunit by patch clamp assay.
Settings: not given
Background: In patch-clamp work, channel activity is measured electrically.
In the case of `CCC1CCCCN1CCNC(=O)c1ccc2c(=O)n(Cc3ccc(F)cc3)c(=O)[nH]c2c1` (centres undefined), the half-inhibitory concentration (IC50) – broadly, the midpoint of a concentration-inhibition curve – is 7.98 µM.

For the molecule `O=C(NCCCN1CCCCC1)c1ccc2c(=O)n(Cc3ccc(Cl)cc3)c(=O)[nH]c2c1`, the half-maximal inhibitory concentration (IC50) was determined as 1.95 µM.

`CCC1CCCCN1CCNC(=O)c1ccc2c(=O)n(Cc3ccc(OC)cc3)c(=O)[nH]c2c1` (centres undefined): the half-maximal inhibitory concentration (IC50) was determined as 5.97 µM.

Consider `CC1CCCCN1CCCNC(=O)c1ccc2c(=O)n(Cc3ccc(F)cc3)c(=O)[nH]c2c1` (centres undefined), for which the IC50 was found to be 4.63 µM.

As to `O=C(NCCN1CCCCC1)c1ccc2c(=O)n(Cc3ccc(F)cc3)c(=O)[nH]c2c1`, the concentration for half-maximal inhibition (IC50) stood at 9.23 µM.

Turning to `CCC1CCCCN1CCCNC(=O)c1ccc2c(=O)n(Cc3ccc(Cl)cc3)c(=O)[nH]c2c1` (centres undefined), the IC50 came to 1.52 µM.

With `O=C(NCCN1CCCCC1)c1ccc2c(=O)n(Cc3cccc(F)c3)c(=O)[nH]c2c1`, the IC50 came to 16.9 µM.

Consider `CCC1CCCCN1CCCNC(=O)c1ccc2c(=O)n(Cc3ccc(F)cc3)c(=O)[nH]c2c1` (centres undefined), for which the IC50 stood at 3.31 µM.

Take `O=C(NCCN1CCCC1)c1ccc2c(=O)n(C3CCCCC3)c(=O)[nH]c2c1`: the IC50 came to 7.96 µM.

Regarding `CCC1CCCCN1CCNC(=O)c1ccc2c(=O)n(Cc3ccc(Cl)cc3)c(=O)[nH]c2c1` (centres undefined), the half-maximal inhibitory concentration (IC50) turned out to be 3.38 µM.

In the case of `CC1CCCCN1CCCNC(=O)c1ccc2c(=O)n(Cc3ccc(Cl)cc3)c(=O)[nH]c2c1` (centres undefined), the concentration for half-maximal inhibition (IC50) came to 3.72 µM.

In the case of `CCC1CCCCN1CCCNC(=O)c1ccc2c(=O)n(Cc3ccccc3Cl)c(=O)[nH]c2c1` (centres undefined), the half-maximal inhibitory concentration (IC50) was 2.79 µM.

Turning to `O=C(NCCN1CCCCC1)c1ccc2c(=O)n(Cc3ccc(Cl)cc3)c(=O)[nH]c2c1`, the half-inhibitory concentration (IC50) turned out to be 2.08 µM.

On to `CCC1CCCCN1CCCNC(=O)c1ccc2c(=O)n(Cc3ccc(Cl)cc3)c(=S)[nH]c2c1` (centres undefined), for which the half-maximal inhibitory concentration (IC50) was 0.1 µM.

On to `O=C(NCCN1CCCC1)c1ccc2c(=O)n(Cc3ccc(Cl)cc3)c(=O)[nH]c2c1`, for which the IC50 worked out at 2.46 µM.
